Screening results from PubChem BioAssay.
HTRA1 inh: HTRA1 serine protease inhibitors, primary screen, biochemical, fluorescence polarization, HTS; recombinant HTRA1, FP-rhodamine activity-based probe; inhibition, % at 5.96 µM; actives 0.5% (n = 340,000); Q92743; in the data active means inhibition above about 36%;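 further: 0% = enzyme with DMSO and 100% = wells lacking enzyme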
Target sequence (Q92743 whole entry, looked up): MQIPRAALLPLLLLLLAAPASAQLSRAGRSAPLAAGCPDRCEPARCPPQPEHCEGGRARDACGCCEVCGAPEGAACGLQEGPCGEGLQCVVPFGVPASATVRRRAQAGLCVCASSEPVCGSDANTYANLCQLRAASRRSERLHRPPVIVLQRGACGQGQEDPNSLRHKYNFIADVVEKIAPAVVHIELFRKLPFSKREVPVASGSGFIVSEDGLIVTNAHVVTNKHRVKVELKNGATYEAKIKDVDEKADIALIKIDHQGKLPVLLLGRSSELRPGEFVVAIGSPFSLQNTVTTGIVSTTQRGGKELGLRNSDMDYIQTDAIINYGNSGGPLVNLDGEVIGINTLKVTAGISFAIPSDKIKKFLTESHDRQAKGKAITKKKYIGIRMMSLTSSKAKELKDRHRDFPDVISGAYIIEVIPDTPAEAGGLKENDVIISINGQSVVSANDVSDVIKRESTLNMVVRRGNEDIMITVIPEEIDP
rCAG RNA binder: binders of r(CAG) RNA repeats, primary screen, biochemical, fluorescence; inhibition, % at 3 µM; r(CAG) RNA repeat, TO-PRO-1 dye displacement fluorescence; actives 1.3% (n = 370,000);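 active means inhibition above the plate cutoff, the mean of all test compounds on that plate plus 3 SD, cut at about 35% in these data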;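 further: 0% = DMSO alone and 100% = 100 µM mitoxantrone as full dye displacement; higher means more dye released from RNA so lower well fluorescence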
TCR-CD3 inh: inhibitors of human TCR-CD3 interaction, primary screen, biochemical, fluorescence, TAMRA-labeled TCR probe; T-cell receptor (TCR); inhibition, % at 9.4 µM; actives 0.37% (n = 360,000);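 further: recombinant mutant TCR 2C K166C tagged with TAMRA read by polarization; 0% = receptor in buffer alone and 100% = receptor with positive control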
mABHD4 FP: ABHD4 inhibitors, primary screen, biochemical, fluorescence polarization, mouse. actives 0.54% (n = 370,000). inhibition, % at 8.92 µM. purified mABHD4, FP-Rh probe fluorescence polarization. (Lyso)-N-acylphosphatidylethanolamine lipase (Mus musculus), Q8VD66;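 active means inhibition exceeding the mean over every tested compound plus 3 SD, cut at about 30% in these data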;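 further: 0% = plate median of compound wells and 100% = S159A mutant with DMSO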
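Material: mouse ABHD4 enzyme, wild type; Benchmarks: S159A mutant high control, sample median low control; Buffer or medium: HEPES pH 7.0, NaCl, Pluronic buffer; Signal: fluorescence polarization; Read-out: percent inhibition of probe binding, normalized to plate controls; Timing: pre-incubation 45 min, probe exposure 60 min, at 25 °C; Dosing: 8.92 µM, single dose.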
PRMT1 FP inh: PRMT1 methyltransferase inhibitors, primary screen, biochemical, fluorescence polarization; Protein arginine N-methyltransferase 1 (Homo sapiens), Q99873; recombinant PRMT1, activity-based probe fluorescence polarization; inhibition, % at 2.79 µM; actives 1.3% (n = 370,000); AID 652257, 2013;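 active means inhibition above about 21% made by adding two undisclosed values, limit read from the data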
SIAE primary: human SIAE inhibitors, primary screen, biochemical, fluorescence polarization, FP-Rh probe, 1536-well HTS. actives 0.69% (n = 370,000). inhibition, % at 9.66 µM. AID 1053197, 2014. SIAE FP-Rh probe binding;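 active means inhibition above a cutoff: mean of compounds within the control limits plus 3 SD of those, cut at about 17% in these data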;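 further: 0% = plate median of compound wells and 100% = probe without SIAE protein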
BSA TAMRA ctr: compounds interfering with TAMRA-BSA probe, counter-screen for TCR-CD3 interaction inhibitor project, biochemical, fluorescence, TAMRA-labeled BSA; shares compounds with TCR-CD3 inh; AID 652035, 2013; TAMRA-labeled BSA probe fluorescence counterscreen; inhibition, % at 9.4 µM; actives 10% (n = 1,200); in the data active means inhibition above about 23%;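 further: 0% = buffer low control and 100% = reference high control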
TCR-CD3 inh conf: TCR-CD3 interaction inhibitors, retest, confirmation, biochemical, fluorescence, TAMRA-labeled TCR probe; actives 48% (n = 1,200); AID 652036, 2013; shares compounds with TCR-CD3 inh; inhibition, % at 9.4 µM; TAMRA-labeled TCR probe fluorescence binding assay
Starred values were filed as active, the others as inactive; · = no result given. The list is not random: actives were taken first. Their share in the collection is about 3.5%. Unless noted, no stated cut-off is given here; in the data, active means inhibition above about 19%; inactive means the rest.

SMILES	HTRA1 inh	rCAG RNA binder	TCR-CD3 inh	mABHD4 FP	PRMT1 FP inh	SIAE primary	BSA TAMRA ctr	TCR-CD3 inh conf
CC(C)c1ccc(Nc2n[nH]c(=S)s2)cc1	·	5	-6	3	17	2	·	·
COc1ccc(C#CCN(C)/C(N)=N/C(=O)OCc2ccccc2)cc1	·	-2	·	-7	-2	3	·	·
Cn1cccc1Cc1nnc(SCC(=O)Nc2nccs2)n1C	4	2	9	0	6	3	·	·
COC(=O)[C@]12C[C@H](CC(=O)NCc3cccs3)C(=O)N(Cc3ccco3)C1=C[C@H](C1CCCC1)O[C@@H]2C	·	2	·	-5	-5	8	·	·
O=C(Nc1ccc(Cl)c(Cl)c1)Oc1ccc(NC(=O)c2ccco2)cc1	-30	11	40*	-57	-2	-132	4	15
CN1[C@H](Cc2ccccc2)COc2cccc(F)c2S1(=O)=O	·	1	·	-1	1	3	·	·
Cc1ccc(NC(=O)NNC(=O)c2cc3ccccc3cc2O)cc1	18	20	32*	-4	-5	2	-2	21*
c1ccc(-c2nnc3n2N=C(c2ccc4ccccc4c2)CS3)nc1	·	2	·	-3	15	-2	·	·
Cc1ccccc1NS(=O)(=O)c1ccc(C(=O)NCC2(N3CCOCC3)CCCCC2)cc1	-5	3	27*	0	-6	-5	5	7
COc1ccccc1OCc1ccc(C(=O)Nc2ccncc2)o1	-4	7	32*	-4	-2	-5	3	1
Cc1oc(-c2cccc(Cl)c2)nc1CS(=O)(=O)CC(=O)NCCN1CCCC1	-7	8	21*	5	8	-4	5	8
COc1ccc(C(=O)C=CNNC(=O)c2ccc(Cl)cc2)cc1	31	7	22*	-2	2	5	-3	24*
O=C(NNC(=O)c1cc(Cl)ccc1O)c1cccs1	21	-1	25*	15	-6	0	-15	19*
Cc1ccccc1OCc1nc(-c2ccc(NC(=O)c3cccs3)cc2)no1	-34	7	28*	-18	-4	-6	-8	-7
O=C1c2ccccc2C(c2nnnn2-c2ccc3c(c2)OCCO3)N1Cc1ccco1 (stereo not drawn)	·	3	25*	2	3	16	4	0
O=C1N=c2ccccc2=C1c1sc(=S)n(CC2CCCO2)c1O (stereo not drawn)	1	2	-5	6	0	3	·	·
COC(=O)[C@H](C(C)C)N1CCc2nnn(Cc3ccccc3)c2-c2cc(F)ccc2S1(=O)=O	·	-3	·	-3	-5	0	·	·
CCn1c2ccccc2c2cc(NC(=O)COC(=O)c3cc(Cl)cc(Cl)c3)ccc21	·	3	·	1	-4	-1	·	·
COC(=O)[C@]12C[C@H](CC(=O)NCCc3ccccc3OC)C(=O)N(Cc3ccco3)C1=C[C@H](C(C)(C)C)O[C@@H]2C	·	0	·	0	0	-2	·	·
O=[N+]([O-])C1=CC=C2C(=NC3(CCCCC3)N2O)C1=NC1CCCCC1	10	-2	56*	8	6	1	1	-3
CN=C1NC(=O)/C(=C\c2cc(C)n(-c3ccccc3F)c2C)S1	·	·	·	1	7	5	·	·
C/C(=N\NC(=O)c1cc(C2CC2)nc2ccccc12)c1ccc(O)cc1O	15	7	22*	8	-2	8	-12	24*
O=C(NNC(=O)c1ccc2ccccc2c1O)NC1CCCCC1	20	6	20*	6	4	17	-7	21*
O=C(CCc1ccccc1)NNC(=O)c1cc(Cl)ccc1O	16	5	24*	-5	6	0	49*	47*
COc1ccccc1NS(=O)(=O)c1cccc(C(=O)N/N=C/c2cn(-c3ccccc3)nc2-c2ccccc2)c1	-27	15	45*	-91	-5	-97	22	44*
SMILES	HTRA1 inh	rCAG RNA binder	TCR-CD3 inh	mABHD4 FP	PRMT1 FP inh	SIAE primary	BSA TAMRA ctr	TCR-CD3 inh conf
C=CCN(C(=O)[C@@H](C1CC1)[C@@H](O)c1ccc(Cl)cc1)c1ccccc1	·	-1	·	-5	0	1	·	·
COc1cccc(-c2nnc3n2N=C(c2ccc(Cl)cc2)CS3)c1	·	3	·	5	4	5	·	·
CC(=O)c1ccc(NC(=O)c2cc(Cl)nc3ccccc23)cc1	-20	4	62*	-12	1	-3	-2	-1
O=C(CSc1nnc(-c2cccnc2)n1-c1ccccc1)Nc1cccc2ccccc12	·	3	·	1	0	-2	·	·
Cc1ccc(S(=O)(=O)CCC(=O)Oc2ccc3c(C)cc(=O)oc3c2)cc1	-1	-1	23*	2	7	11	-8	0
COc1ccc(S(=O)(=O)N2CCC(c3nc4ccccc4o3)CC2)c(OC)c1	·	1	·	-5	-6	2	·	·
CN1CCC(OC(c2ccccc2)c2ccc(Cl)cc2)C1 (stereo not drawn)	4	2	31*	4	3	2	-3	2
Cc1nc(SCc2ccc(O)c([N+](=O)[O-])c2)n[nH]1	6	0	4	-3	3	2	·	·
Cc1ccc(-c2csc(NC(=O)c3ccc(Br)cc3)c2C(=O)O)cc1	-9	18	-12	-8	2	3	·	·
COC(=O)c1cc(O)c(O)c(O)c1	13	2	22*	12	4	8	-1	20*
C=CCn1c(SCC(=O)NCc2ccco2)nnc1C1CCCCC1	4	-1	20*	-6	-4	-1	3	-1
O=C(OCc1cn(Cc2cc(F)cc(F)c2)nn1)N1CCOCC1	·	1	·	-1	-5	5	·	·
CNC(=S)NNC(=O)c1cccn(Cc2ccc(Cl)cc2Cl)c1=O	·	3	27*	6	-3	2	-4	26*
O=C(NNC(=O)C1CCN(S(=O)(=O)c2c(Cl)cccc2Cl)CC1)c1ccccc1O	15	17	31*	8	1	6	-11	27*
Cc1cccc(C)c1NC(=O)CN1C(=O)NC(C)(CCc2ccccc2)C1=O (stereo not drawn)	2	-6	59*	-2	-1	-1	4	6
CCN1CCN(C(=O)C2CCN(S(=O)(=O)c3ccc(Br)cc3)CC2)CC1	-2	-2	19*	-4	2	-11	3	-3
